Results reported in ChEMBL document CHEMBL4350958, “Rational Design of Short Peptide Variants by Using Kunitzin-RE, an Amphibian-Derived Bioactivity Peptide, for Acquired Potent Broad-Spectrum Antimicrobial and Improved Therapeutic Potential of Commensalism Coinfection of Pathogens” (J Med Chem, 2019).
Converted amounts (≈) assume the structure as drawn. Where a SMILES comes first, the peptide text is derived from it.

Assays:
[1] = Therapeutic index, ratio of MHC10 for hemolytic activity in human RBC to MIC95 against Staphylococcus aureus ATCC 29213; assay type: toxicity; settings: human red blood cells (erythrocytes), read-out: TI
Method in brief: (§1)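 Therapeutic index = MHC divided by MIC. MHC is the lowest concentration giving >10% lysis of human RBC (1 h, 37 °C, 1-128 µM, A576). MIC is 95% growth inhibition by broth microdilution: bacteria in MHB 24 h at 37 °C; Candida in MOPS-buffered RPMI 1640 at (0.5–1) × 10^3 CFU mL−1, 48 h at 28 °C.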

Staphylococcus aureus [2] = assay: Antibacterial activity against Staphylococcus aureus ATCC 29213 measured after 18 to 24 hrs in presence of NH4Cl; assay type: functional
Method in brief: (§2)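 MIC broth microdilution (MHB, 0.2% BSA peptide diluent, A492, 95% inhibition) run in the presence of physiological salts at final concentrations of 6 μM NH4Cl or 8 μM ZnCl2. Three independent assays, each with three technical replicates.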

Candida albicans [3] = assay: Antifungal activity against Candida albicans cgmcc2.2086 measured after 48 hrs in presence of FeCl by broth microdilution method; assay type: functional; settings: cgmcc2.2086, 48 h
Staphylococcus aureus [4] = assay: Antibacterial activity against Staphylococcus aureus ATCC 29213 measured after 18 to 24 hrs in presence of MgCl2; assay type: functional
Escherichia coli [5] = assay: Antibacterial activity against Escherichia coli ATCC 25922 measured after 18 to 24 hrs in presence of CaCl2; assay type: functional
[6] = Therapeutic index, ratio of MHC10 for hemolytic activity in human RBC to MIC95 against Candida tropicalis cgmcc2.1975; assay type: toxicity; settings: human red blood cells (erythrocytes), read-out: TI; method in brief: as §1
[7] = Therapeutic index, ratio of MHC10 for hemolytic activity in human RBC to MIC95 against Staphylococcus epidermidis ATCC 12228; assay type: toxicity; settings: human red blood cells (erythrocytes), read-out: TI; method in brief: as §1
Candida albicans [8] = assay: Antifungal activity against Candida albicans cgmcc2.2086 measured after 48 hrs in presence of NaCl by broth microdilution method; assay type: functional; settings: cgmcc2.2086, 48 h
Escherichia coli [9] = assay: Antibacterial activity against Escherichia coli K99 measured after 24 hrs; assay type: functional; settings: K99, 24 h
Method in brief: (§3)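 Broth microdilution adapted from NCCLS. Mid-log bacteria were diluted in MHB to a final (0.5–1) × 10^5 CFU mL−1. Peptides were serially diluted in 0.2% BSA and mixed with an equal volume of cells. After 24 h at 37 °C, MIC was read at A492 as the lowest concentration inhibiting 95% of growth. At least three independent experiments, each with three technical replicates.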

Candida albicans [10] = assay: Antifungal activity against Candida albicans cgmcc2.2086 measured after 48 hrs in presence of MgCl by broth microdilution method; assay type: functional; settings: cgmcc2.2086, 48 h
Candida albicans [11] = assay: Antifungal activity against Candida albicans cgmcc2.2086 measured after 48 hrs in presence of ZnCl by broth microdilution method; assay type: functional; settings: cgmcc2.2086, 48 h
Staphylococcus aureus [12] = assay: Antibacterial activity against Staphylococcus aureus ATCC 29213 measured after 18 to 24 hrs in presence of ZnCl2; assay type: functional; method in brief: as §2
Staphylococcus aureus [13] = assay: Antibacterial activity against Staphylococcus aureus ATCC 25923 measured after 24 hrs; assay type: functional; settings: ATCC 25923, 24 h
Method in brief: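 Broth microdilution modified from NCCLS. Mid-log bacteria at (0.5–1) × 10^5 CFU mL−1 in MHB, mixed with peptides serially diluted in 0.2% BSA. Incubated 24 h at 37 °C, read at A492. MIC taken as lowest concentration giving 95% growth inhibition. At least three independent experiments, each with three technical replicates.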

Salmonella typhimurium = assay: Antibacterial activity against Salmonella typhimurium C7731 measured after 24 hrs; assay type: functional, Salmonella enterica subsp. enterica serovar Typhimurium; settings: Salmonella enterica, C7731, 24 h; method in brief: as §3
Escherichia coli [14] = assay: Antibacterial activity against Escherichia coli 078 measured after 24 hrs; assay type: functional; settings: Escherichia coli, 078, 24 h; method in brief: as §3
Staphylococcus aureus [15] = assay: Antibacterial activity against Staphylococcus aureus ATCC 29213 measured after 18 to 24 hrs in presence of KCl; assay type: functional
Escherichia coli [16] = assay: Bactericidal activity against Escherichia coli UB1005 incubated for 24 hrs followed by replating on agar plate and measured after overnight incubation; assay type: functional; settings: UB1005, 24 h, read-out: MBC>99.9
Method in brief: (§4)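 Mid-log bacteria diluted in MHB to (0.5–1) × 10^5 CFU/mL and mixed 1:1 with peptide serially diluted in 0.2% BSA. After 24 h at 37 °C, 50 μL of each mixture was plated on agar and incubated overnight. MBC taken as the lowest concentration killing >99.9% of cells. At least three independent experiments, each with three technical replicates.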

Escherichia coli [17] = assay: Antibacterial activity against Escherichia coli ATCC 25922 measured after 18 to 24 hrs in presence of KCl; assay type: functional
[18] = Conformational stability in pH 7.4 sodium phosphate buffer assessed as absorption spectra at minimum dichroic band at 35 uM by CD spectra analysis; assay type: physicochemical; settings: pH 7.4, 35 µM
Method in brief: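 CD spectra from 190 to 250 nm of peptide at 35 μM in 10 mM PBS, 30 mM SDS micelles or 50% TFE, recorded in a 1.0-mm quartz cell. Ellipticity was converted to mean residue ellipticity. Three independent scans, each averaged over more than 3 runs.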

[19] = Therapeutic index, ratio of MHC10 for hemolytic activity in human RBC to MIC95 against Staphylococcus aureus ATCC 25923; assay type: toxicity; settings: human red blood cells (erythrocytes), read-out: TI; method in brief: as §1
[20] = Bactericidal activity against Salmonella pullorum ATCC 7913 incubated for 24 hrs followed by replating on agar plate and measured after overnight incubation; assay type: functional, Salmonella enterica subsp. enterica serovar Pullorum; settings: Salmonella enterica, ATCC 7913, 24 h; read-out: MBC>99.9; method in brief: as §4
[21] = Cytotoxicity against mouse RAW264.7 cells assessed as cell viability at 2 to 64 uM measured after 18 to 24 hrs by MTT assay relative to control; assay type: cell-based; settings: RAW264.7 cells, read-out: Activity
Method in brief: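 MTT assay: RAW264.7 cells seeded at 1.0–2.0×10^4 per well and exposed to peptide (2–64 µM) for 18–24 h at 37 °C in 5% CO2. MTT (0.5 mg/mL) added for 4 h, formazan dissolved in DMSO, read at 570 nm. At least three independent experiments with triplicate wells.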

Staphylococcus aureus [22] = assay: Bactericidal activity against methicillin-resistant Staphylococcus aureus ATCC 43300 incubated for 24 hrs followed by replating on agar plate and measured after overnight incubation; assay type: functional; settings: ATCC 43300, 24 h, read-out: MBC>99.9
Method in brief: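 After the 24 h, 37 °C MHB microdilution MIC assay, 50 μL from each well was plated on agar and incubated overnight. MBC taken as lowest peptide concentration killing >99.9% of cells. At least three independent experiments, each with three technical replicates.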

Candida tropicalis = assay: Fungicidal activity against Candida tropicalis cgmcc2.1975 incubated for 48 hrs followed by replating on YM agar plate and measured after 48 hrs; assay type: functional
Method in brief: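 Yeast diluted in MOPS-buffered RPMI 1640 to (0.5–1) × 10^3 CFU/mL (CLSI M27-A2, modified) and mixed 1:1 with peptide serially diluted in 0.2% BSA. After 48 h at 28 °C, 50 μL per well was plated on YM agar and incubated 48 h at 28 °C. MFC taken as the lowest concentration killing ≥99.9% of cells. Three or more independent experiments, triplicate wells.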

| Molecule | selectivity ratio [1] | MIC95 (Staphylococcus aureus [2]) [µM] | MIC95 (Candida albicans [3]) [µM] | MIC95 (Staphylococcus aureus [4]) [µM] | MIC95 (Escherichia coli [5]) [µM] | selectivity ratio [6] | selectivity ratio [7] | MIC95 (Candida albicans [8]) [µM] | MIC95 (Escherichia coli [9]) [µM] | MIC95 (Candida albicans [10]) [µM] | MIC95 (Candida albicans [11]) [µM] | MIC95 (Staphylococcus aureus [12]) [µM] | MIC95 (Staphylococcus aureus [13]) [µM] | MIC95 (Salmonella typhimurium) [µM] | MIC95 (Escherichia coli [14]) [µM] | MIC95 (Staphylococcus aureus [15]) [µM] | MIC95 (Escherichia coli [17]) [µM] | Wavelength of minimum CD band [18] [nm] | selectivity ratio [19] | viability at up to 64 µM [21] [%] | further results |
| --- | --- | --- | --- | --- | --- | --- | --- | --- | --- | --- | --- | --- | --- | --- | --- | --- | --- | --- | --- | --- | --- |
| CC[C@H](C)[C@H](NC(=O)[C@H](CCCCN)NC(=O)[C@H](C)NC(=O)[C@H](C)N)C(=O)N[C@H](C(=O)N[C@@H](CC(C)C)C(=O)N[C@@H](CC(N)=O)C(=O)N1CCC[C@H]1C(=O)N[C@@H](CCCCN)C(=O)N[C@@H](Cc1ccccc1)C(=O)N[C@@H](CCCNC(=N)N)C(=O)N[C@@H](CS)C(=O)N[C@@H](CCCCN)C(=O)N[C@@H](C)C(=O)N[C@@H](C)C(=O)N[C@@H](Cc1ccccc1)C(=O)N[C@@H](CS)C(N)=O)[C@@H](C)CC (H-AAKIILNPKFRCKAAFC-NH2) | 0.3 | > 128 | > 128 | > 128 | > 128 | 0.25 | 0.3 | > 128 | 32 (≈ 60.6 µg/mL) | > 128 | > 128 | > 128 | 64 (≈ 121 µg/mL) | > 128 | > 128 | > 128 | 32 | 200 | 0.3 | 90 to 100 | MBC (Escherichia coli [16]): 128 µM (≈ 242 µg/mL); MBC [20]: > 128 µM |
| H-AAKIILNPKFR-NH2 | 2 | > 128 | > 128 | > 128 | > 128 | 2 | 2 | > 128 | > 128 | > 128 | > 128 | > 128 | > 128 | > 128 | > 128 | > 128 | 128 | 200 | 2 | 90 to 100 | – |
| H-AARIILRDRFR-NH2 | 2 | > 128 | > 128 | > 128 | > 128 | 2 | 2 | > 128 | > 128 | > 128 | > 128 | > 128 | > 128 | > 128 | > 128 | > 128 | 128 | 200 | 2 | 90 to 100 | – |
| H-AARIILRFRFR-NH2 | 128 | 2 | 8 | 2 | 32 | 50.8 | 128 | 32 | 2 | 16 | 8 | 2 | 2 | 4 | 4 | 2 | 16 | 200 | 128 | 90 to 100 | MBC (Staphylococcus aureus [22]): 4 µM; MBC (Escherichia coli [16]): 8 µM; MFC<=99.9 (Candida tropicalis): 4 µM; MBC [20]: 8 µM |
| H-AARIILRNRFR-NH2 | 2 | > 128 | > 128 | > 128 | > 128 | 2 | 2 | > 128 | 16 | > 128 | > 128 | > 128 | > 128 | 32 | 16 | > 128 | 64 | 200 | 2 | 90 to 100 | MBC (Escherichia coli [16]): 32 µM; MBC [20]: 32 µM |
| H-AARIILRPRFR-NH2 | 2 | > 128 | > 128 | > 128 | 128 | 2 | 2 | > 128 | 16 | > 128 | > 128 | > 128 | > 128 | 16 | 8 | > 128 | 16 | 200 | 2 | 90 to 100 | MBC (Escherichia coli [16]): 16 µM; MBC [20]: 64 µM |
